From ChEMBL document CHEMBL4138139, “Discovery of VU6005649, a CNS Penetrant mGlu7/8 Receptor PAM Derived from a Series of Pyrazolo[1,5-a]pyrimidines” (ACS Med Chem Lett, 2017)

Experiments:
[1] = Brain to plasma partition coefficient, Kp of the compound in Sprague-Dawley rat at 0.2 to […], iv administered as cassette dose measured at […] post dose by LC-MS/MS analysis; assay type: ADME, organism-based; details: brain and plasma
[2] = target: Cytochrome P450 2D6 (Homo sapiens, UniProt P10635); test: Inhibition of CYP2D6 in human liver microsomes using dextromethorphan as substrate preincubated for 15 mins followed by NADPH addition measured after 8 mins by LC-MS/MS analysis; assay type: ADME
Chain of Cytochrome P450 2D6 (P10635 whole entry): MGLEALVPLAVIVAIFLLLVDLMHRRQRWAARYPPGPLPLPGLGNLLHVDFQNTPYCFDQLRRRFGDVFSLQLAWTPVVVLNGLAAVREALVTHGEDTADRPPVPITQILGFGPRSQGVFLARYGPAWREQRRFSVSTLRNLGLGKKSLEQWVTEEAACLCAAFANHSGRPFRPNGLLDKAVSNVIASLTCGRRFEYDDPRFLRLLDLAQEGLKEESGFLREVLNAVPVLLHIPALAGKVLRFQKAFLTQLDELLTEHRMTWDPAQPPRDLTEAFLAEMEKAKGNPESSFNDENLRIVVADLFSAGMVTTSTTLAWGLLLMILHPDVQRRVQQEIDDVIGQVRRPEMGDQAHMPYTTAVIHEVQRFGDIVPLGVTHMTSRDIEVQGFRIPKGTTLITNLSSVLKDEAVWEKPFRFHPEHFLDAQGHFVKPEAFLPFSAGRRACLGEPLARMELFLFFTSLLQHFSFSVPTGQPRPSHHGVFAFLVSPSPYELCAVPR

[3] = target: Beta-2 adrenergic receptor (Homo sapiens) (UniProt P07550); test: Displacement of [3H] CGP-12177 from recombinant human beta2 receptor expressed in CHO cell membranes co-expressing human NBR1 at 10 uM after 60 mins by scintillation counting method relative to control
Chain of Beta-2 adrenergic receptor (Homo sapiens) (P07550 whole entry, looked up): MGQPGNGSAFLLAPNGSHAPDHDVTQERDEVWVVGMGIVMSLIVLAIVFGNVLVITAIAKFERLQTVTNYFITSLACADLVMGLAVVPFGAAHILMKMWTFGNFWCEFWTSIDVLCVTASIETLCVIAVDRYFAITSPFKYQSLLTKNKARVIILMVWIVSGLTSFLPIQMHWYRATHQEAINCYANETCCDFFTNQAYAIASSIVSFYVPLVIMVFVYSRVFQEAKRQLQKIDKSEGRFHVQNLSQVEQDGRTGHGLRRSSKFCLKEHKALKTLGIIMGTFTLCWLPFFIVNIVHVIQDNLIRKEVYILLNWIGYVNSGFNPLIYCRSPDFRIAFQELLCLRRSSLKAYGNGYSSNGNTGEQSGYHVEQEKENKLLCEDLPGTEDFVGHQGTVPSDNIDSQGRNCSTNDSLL
In short: (§1)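 Single-concentration screen at 10 μM in an outsourced profiling panel of 68 GPCRs, ion channels and transporters. Activity read out as percent inhibition of specific radioligand binding.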

[4] = target: D(2) dopamine receptor (Homo sapiens) (UniProt P14416); test: Displacement of [3H] spiperone from recombinant human D2S receptor expressed in CHO cell membranes at 10 uM after 120 mins by scintillation counting method relative to control
Chain of D(2) dopamine receptor (Homo sapiens) (P14416 whole entry): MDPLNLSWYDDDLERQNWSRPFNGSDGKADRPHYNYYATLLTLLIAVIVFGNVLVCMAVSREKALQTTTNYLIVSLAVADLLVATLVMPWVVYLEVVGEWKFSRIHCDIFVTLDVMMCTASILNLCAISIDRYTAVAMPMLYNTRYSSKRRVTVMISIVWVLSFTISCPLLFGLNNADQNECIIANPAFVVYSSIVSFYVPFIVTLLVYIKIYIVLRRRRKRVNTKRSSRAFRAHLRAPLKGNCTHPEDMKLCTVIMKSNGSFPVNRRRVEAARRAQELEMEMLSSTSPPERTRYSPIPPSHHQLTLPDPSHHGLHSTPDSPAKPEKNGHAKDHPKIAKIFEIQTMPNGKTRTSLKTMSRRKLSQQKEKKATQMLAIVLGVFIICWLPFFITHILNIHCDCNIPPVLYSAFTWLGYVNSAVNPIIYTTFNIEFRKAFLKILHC
In short: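 Single-concentration screen at 10 μM within a commercial lead-profiling panel of 68 GPCRs, ion channels and transporters. Activity read as percent inhibition of specific radioligand binding to each target.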

[5] = target: Gamma-aminobutyric acid type B receptor subunit 1 (Homo sapiens) (UniProt Q9UBS5); test: Displacement of [3H] CGP-54626 from recombinant human GABAB isoform 1a receptor expressed in CHOK1 cell membranes at 10 uM after 180 mins by scintillation counting method relative to control; in short: as §1
Chain of Gamma-aminobutyric acid type B receptor subunit 1 (Homo sapiens) (Q9UBS5 whole entry, canonical isoform): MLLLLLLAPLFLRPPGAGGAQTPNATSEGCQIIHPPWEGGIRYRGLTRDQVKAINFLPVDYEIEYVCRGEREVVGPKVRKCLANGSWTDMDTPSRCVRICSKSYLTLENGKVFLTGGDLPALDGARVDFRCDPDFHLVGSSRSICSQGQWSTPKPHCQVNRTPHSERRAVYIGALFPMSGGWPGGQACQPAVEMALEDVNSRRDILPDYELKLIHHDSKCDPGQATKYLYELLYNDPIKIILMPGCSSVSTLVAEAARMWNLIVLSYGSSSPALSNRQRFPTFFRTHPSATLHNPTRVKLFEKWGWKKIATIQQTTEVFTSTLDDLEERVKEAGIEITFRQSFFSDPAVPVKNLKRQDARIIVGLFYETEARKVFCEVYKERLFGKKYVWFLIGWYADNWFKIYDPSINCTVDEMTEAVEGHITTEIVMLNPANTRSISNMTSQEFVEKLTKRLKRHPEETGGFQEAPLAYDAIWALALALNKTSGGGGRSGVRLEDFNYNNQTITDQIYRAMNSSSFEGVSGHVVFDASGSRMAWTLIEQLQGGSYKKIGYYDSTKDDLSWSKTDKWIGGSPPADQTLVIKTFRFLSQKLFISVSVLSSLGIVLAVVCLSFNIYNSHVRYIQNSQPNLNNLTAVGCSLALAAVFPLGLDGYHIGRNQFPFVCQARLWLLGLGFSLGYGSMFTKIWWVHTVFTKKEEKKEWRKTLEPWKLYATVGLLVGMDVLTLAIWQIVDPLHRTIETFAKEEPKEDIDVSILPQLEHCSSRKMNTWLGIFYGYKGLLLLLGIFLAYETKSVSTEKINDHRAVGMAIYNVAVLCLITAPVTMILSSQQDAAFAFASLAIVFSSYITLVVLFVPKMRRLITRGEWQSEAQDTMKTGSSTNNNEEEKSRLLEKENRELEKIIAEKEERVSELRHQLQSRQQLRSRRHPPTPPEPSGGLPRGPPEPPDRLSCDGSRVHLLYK

[6] = target: Muscarinic acetylcholine receptor M3 (Homo sapiens) (UniProt P20309); test: Displacement of [3H] N-methylscopolamine from recombinant human M3 receptor expressed in CHOK1 cell membranes at 10 uM after 120 mins by scintillation counting method relative to control; in short: as §1
Chain of Muscarinic acetylcholine receptor M3 (Homo sapiens) (P20309 whole entry, looked up): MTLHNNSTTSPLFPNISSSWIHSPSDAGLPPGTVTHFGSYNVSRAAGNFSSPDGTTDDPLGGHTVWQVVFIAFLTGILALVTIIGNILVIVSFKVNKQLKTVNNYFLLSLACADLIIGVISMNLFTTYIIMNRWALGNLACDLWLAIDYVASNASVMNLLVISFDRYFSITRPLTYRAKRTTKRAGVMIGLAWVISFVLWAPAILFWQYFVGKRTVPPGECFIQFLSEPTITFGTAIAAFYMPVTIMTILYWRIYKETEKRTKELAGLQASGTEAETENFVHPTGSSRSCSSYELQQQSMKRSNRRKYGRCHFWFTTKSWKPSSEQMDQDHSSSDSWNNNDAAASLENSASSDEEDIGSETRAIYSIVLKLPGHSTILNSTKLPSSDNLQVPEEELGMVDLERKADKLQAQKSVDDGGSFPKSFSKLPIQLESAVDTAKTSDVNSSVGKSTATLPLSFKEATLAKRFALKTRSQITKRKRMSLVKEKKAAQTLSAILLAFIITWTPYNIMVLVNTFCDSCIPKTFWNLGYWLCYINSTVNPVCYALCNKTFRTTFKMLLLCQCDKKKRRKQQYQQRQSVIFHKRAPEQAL

[7] = target: Sodium-dependent dopamine transporter (Homo sapiens) (UniProt Q01959); test: Displacement of [125I] RTI-55 from full length human recombinant DAT expressed in CHO cell membranes at 10 uM after 180 mins by scintillation counting method relative to control; in short: as §1
Chain of Sodium-dependent dopamine transporter (Homo sapiens) (Q01959 whole entry): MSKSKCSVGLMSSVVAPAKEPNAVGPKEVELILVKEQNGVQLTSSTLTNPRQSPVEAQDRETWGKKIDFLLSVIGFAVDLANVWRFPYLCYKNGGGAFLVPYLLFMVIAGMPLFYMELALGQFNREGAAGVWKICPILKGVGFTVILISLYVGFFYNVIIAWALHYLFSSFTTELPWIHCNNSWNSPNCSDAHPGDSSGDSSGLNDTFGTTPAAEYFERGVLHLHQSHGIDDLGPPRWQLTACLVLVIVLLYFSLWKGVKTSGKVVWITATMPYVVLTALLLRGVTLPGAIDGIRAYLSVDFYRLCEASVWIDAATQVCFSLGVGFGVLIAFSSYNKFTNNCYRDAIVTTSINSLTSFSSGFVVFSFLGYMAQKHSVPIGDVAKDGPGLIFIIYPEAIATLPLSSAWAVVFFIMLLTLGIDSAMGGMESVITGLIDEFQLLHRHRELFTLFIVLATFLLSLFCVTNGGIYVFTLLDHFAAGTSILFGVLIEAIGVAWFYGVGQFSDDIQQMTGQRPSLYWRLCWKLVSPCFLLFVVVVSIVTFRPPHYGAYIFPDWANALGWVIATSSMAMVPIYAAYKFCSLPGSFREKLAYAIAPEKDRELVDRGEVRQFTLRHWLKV

[8] = organism: Homo sapiens; test: Displacement of [125I] epibatidine from human nAChR expressed in IMR32 cell membranes at 10 uM after 60 mins by scintillation counting method relative to control; in short: as §1
[9] = organism: Rattus norvegicus; test: Displacement of [125I] triiodothyronine from thyroid hormone receptor in Sprague-Dawley rat liver membranes at 10 uM after 18 hrs by scintillation counting method relative to control; assay type: cell membranes; details: Membrane; in short: as §1
[10] = organism: Mus musculus; test: Displacement of [3H] PDBu from phorbol ester receptor in ICR mouse brain membranes at 10 uM after 60 mins by scintillation counting method relative to control; assay type: cell membranes; details: Membrane; in short: as §1
[11] = organism: Rattus norvegicus; test: Displacement of [3H] Rolipram from PDE4 receptor rolipram binding site in Wistar rat brain membranes at 10 uM after 60 mins by scintillation counting method relative to control; assay type: cell membranes; details: Membrane; in short: as §1

For `COc1ccc(-c2c(C)nn3c(C(F)(F)F)cc(C)nc23)c(F)c1F`, the Kp at […] [1] was 4.3, the IC50 [2] was > 30 µM and the inhibition [3] was < 50%. For the same compound, the inhibition [4] was < 50%, the inhibition [5] was < 50% and the inhibition [6] was < 50%. The inhibition [7] was < 50%, the inhibition [8] was < 50% and the inhibition [9] was < 50%. For the same compound, the inhibition [10] was < 50% and the inhibition [11] was < 50%.
